This is an account of results in PubChem BioAssay.

SMILES strings stand for the structures. Active and inactive are the calls of the source.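 The calls were made as follows, unless noted: active = visually confirmed hit in the image check and inhibition above 20%; inconclusive = visually confirmed hit but inhibition not above 20%; inactive = no visual hit in the image check.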

Assay [1] in a line: inhibitors of TNFa-induced NFkB p65 translocation, primary screen, imaging, HUVEC, MLSMR starter and 10KST1 sets (AID 438;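 active = inhibition above 20% together with a positive visual image hit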;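 also: compound added about 3h40 before a 20 min TNFalpha stimulation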;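 as to inhibition: signal is the nuclear over cytoplasmic p65 intensity ratio per well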). The note with it: HUVEC TNFa-induced p65 nuclear translocation; cell count: measured here: nuclei count (cytotoxicity indicator), at 2.08 µM; inhibition: at 2 µM, stronger effect = higher value, 0% TNFa-plus-vehicle, 100% no-TNFa wells.
Assay [2] is described as follows: inhibitors of E-selectin induction by TNFa, primary screen, imaging, HUVEC, immunofluorescence, MLSMR starter and 10KST1 sets (AID 487).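 As to inhibition: signal is fraction of cell area covered by stained E-selectin grains.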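 As to nuclei count: 100% = median nuclei count of all wells on the same plate.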 The note with it: HUVEC TNFalpha-induced E-selectin immunofluorescence imaging, at 2 µM; inhibition: stronger effect = higher value; nuclei count: measured here: cell number, toxicity.
Assay [3] is described as follows: DUSP6 inhibitors restoring Erk phosphorylation by chemical complementation, primary imaging in DUSP6-transfected HeLa (AID 609;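 active = compounds giving at least 50% inhibition in the cell-based MKP-3 phosphatase rescue imaging test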;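 as to inhibition: phospho-Erk level distribution per well compared with pooled transfected vehicle control wells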). Particulars: HeLa MKP-3 transfected, phospho-Erk imaging KS statistic, at 10 µM, cells stimulated with TPA for 15 min.
The target in assay [4] is Dual specificity protein phosphatase 6 (Homo sapiens) (UniProt Q16828). The assay is described as above. The note with it: HeLa MKP-3 transfected, phospho-Erk imaging KS statistic; at 10 µM; stronger effect = higher value; cells stimulated with TPA for 15 min.
Sequence of Dual specificity protein phosphatase 6 (Homo sapiens) (Q16828 whole entry, looked up): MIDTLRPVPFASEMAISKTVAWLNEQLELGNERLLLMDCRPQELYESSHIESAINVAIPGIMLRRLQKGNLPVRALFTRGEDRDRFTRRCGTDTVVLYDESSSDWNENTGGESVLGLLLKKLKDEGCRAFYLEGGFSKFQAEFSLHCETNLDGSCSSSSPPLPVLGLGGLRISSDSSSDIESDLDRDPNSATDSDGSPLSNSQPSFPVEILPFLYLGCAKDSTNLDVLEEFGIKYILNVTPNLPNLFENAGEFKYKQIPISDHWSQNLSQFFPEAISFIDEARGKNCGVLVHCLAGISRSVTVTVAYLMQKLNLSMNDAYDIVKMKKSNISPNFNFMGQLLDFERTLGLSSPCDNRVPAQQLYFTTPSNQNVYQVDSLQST
The target in assay [5] is Voltage-gated potassium channel subunit beta-2 (Rattus norvegicus) (UniProt P62483). Description: KvBeta enzyme negative modulators, primary screen, biochemical, NADPH fluorescence (AID 622;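 active = fluorescence slope higher than the sample average by over 3 SD, cut at about -0.22 in these data, passing the limit was not always enough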;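 also: slope of raw intensity against log time taken from 70 to 1610 s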). Particulars: recombinant KvBeta, 4-cyanobenzaldehyde reduction, at 10 µM, stronger effect = higher value.
Sequence of Voltage-gated potassium channel subunit beta-2 (Rattus norvegicus) (P62483 whole entry, looked up): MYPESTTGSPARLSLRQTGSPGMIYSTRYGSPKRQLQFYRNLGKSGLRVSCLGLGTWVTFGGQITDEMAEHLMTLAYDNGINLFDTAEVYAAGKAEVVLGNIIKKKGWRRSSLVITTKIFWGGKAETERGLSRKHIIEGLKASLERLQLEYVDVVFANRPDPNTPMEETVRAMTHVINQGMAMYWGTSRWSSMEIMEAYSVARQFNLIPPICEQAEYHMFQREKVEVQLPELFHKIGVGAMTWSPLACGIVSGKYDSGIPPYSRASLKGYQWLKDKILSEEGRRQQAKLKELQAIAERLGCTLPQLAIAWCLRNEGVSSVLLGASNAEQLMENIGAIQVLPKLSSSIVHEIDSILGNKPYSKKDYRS
The target is the same in assay [6]. Nature of the assay: KvBeta positive modulators, primary screen, biochemical, NADPH fluorescence (AID 623;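 active = NADPH fluorescence slope more negative than the mean of all samples by about 3 SD, 99.7% confidence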;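 also: fluorescence intensity change per second fitted from 20 to 320 s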). The note with it: Recombinant KvBeta, NADPH fluorescence decrease slope, 10 min; at 10 µM; stronger effect = lower value.
Assay [7] has as its target Alpha-2C adrenergic receptor (Homo sapiens) (UniProt P18825). Description: modulators of alpha2C/GIRK thallium flux, primary screen, cell-based, HEK293 alpha2C/GIRK1/2 (AID 624;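 active = fluorescence slope after compound addition differing from the mean of all screened samples at 99.7% confidence, in either direction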;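 also: slope of fluorescence ratio to pre-addition baseline per second over 15 to 24 s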). The note with it: thallium flux BTC fluorescence, at 10 µM, actives lie on both sides.
The nature of assay [8]: inhibitors of larval lipid processing in zebrafish, primary screen, whole organism, PED6 fluorescence, gall bladder and intestine (AID 686;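 active = a full or partial loss of lipid-probe fluorescence in the fish gall bladder, intestine or both, judged by eye; inactive = no fluorescence loss, or compound toxic to the fish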;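 also: larvae 5 to 7 days old with five fish per well; signal comes from phospholipase A2 cleavage of quenched PED6 carried via bile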). The note with it: Zebrafish larvae PED6 lipid processing, fluorescence scoring; screened at 20 µM (by protocol). In outline: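 system = live zebrafish larvae aged 5-7 days, whole organism | probe or stimulus = ingested quenched lipid PED6 at 100 nM | doses = 20 µM single dose | timing = overnight exposure | detection = fluorescence microscopy with visual scoring of gall bladder and intestine | read-out = visual per-well fluorescence inhibition score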

Assay [9] can be described thus: inhibitors of Chlamydomonas gravitaxis, primary screen, whole organism, Chlamydomonas reinhardtii, WT vs cilia-less mutant, absorbance, 96-well (AID 463189;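 active = inhibition at or above 50% relative to wild type and mutant plate controls; inactive = inhibition below 50%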;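 also: 0% = wild type cc124 cells in DMSO and 100% = ciliumless bld1 mutant cells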). The note with it: OD600 absorbance, 2 days, at 10 µM, stronger effect = higher value.
Setting [10] is: measured here: cell density z-score.
The mark [11] stands for this setting: measured here: nuclear c-Myc green intensity z-score.
The mark [12] stands for this setting: measured here: nuclear pErk red intensity z-score, stronger effect = higher value.

Sequence of Alpha-2C adrenergic receptor (Homo sapiens) (P18825 whole entry, looked up): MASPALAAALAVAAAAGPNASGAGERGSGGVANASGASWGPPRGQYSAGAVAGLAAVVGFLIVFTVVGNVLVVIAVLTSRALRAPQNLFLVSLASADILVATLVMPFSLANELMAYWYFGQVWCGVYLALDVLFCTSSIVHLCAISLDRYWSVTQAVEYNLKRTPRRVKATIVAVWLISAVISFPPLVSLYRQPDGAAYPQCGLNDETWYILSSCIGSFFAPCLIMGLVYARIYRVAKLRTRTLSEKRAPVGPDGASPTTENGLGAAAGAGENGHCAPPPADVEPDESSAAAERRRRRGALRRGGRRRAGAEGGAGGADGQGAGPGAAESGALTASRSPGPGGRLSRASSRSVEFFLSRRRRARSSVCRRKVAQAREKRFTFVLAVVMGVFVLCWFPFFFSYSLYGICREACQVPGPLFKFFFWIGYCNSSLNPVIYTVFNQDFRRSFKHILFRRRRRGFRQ

Take `C=CCn1c(SCc2c(F)c(F)c(F)c(F)c2F)nc(O)cc1=O`: the cell count in [1] came out at 615. Also, the inhibition (commonly the change of the read-out against control, counted positive when it falls) in assay [1] was -1.1% (inactive); in assay [2] it was -11.1% (inactive); in assay [4], 7.83% (inactive); in assay [9] it was 8.12% (inactive). The molecule also yielded a nuclei count in [2] of 149%. The z-score is 1.68 in assay [3] (setting [10]), -0.511 in [3] (setting [11]) and 0.131 in assay [3] (setting [12]). Also, in assay [5], the fluorescence slope was -0.502 (inactive). For the same molecule, the NADPH fluorescence slope in assay [6] is -0.00012 (inactive). The slope in [7] was 0.00491 (inactive). Further, in [8], the outcome was inactive.

`COc1cccc(-c2nc(N3CCC(C)CC3)c3ccccc3n2)c1O`: in [1], the cell count worked out at 573. Further, the inhibition in [1] was -3.3% (inactive); in [2], 48.3% (inactive); in assay [4], -12.3% (inactive); in assay [9], 9.22% (inactive). The same molecule yielded a nuclei count in [2] of 120%. Besides, the z-score in assay [3] (setting [10]) is 0.534; in assay [3] (setting [11]), -0.819; in assay [3] (setting [12]), 1.15. Further, in assay [5], the fluorescence slope is -0.409 (inactive). Also, the NADPH fluorescence slope in assay [6] is -3.4e-05 (inactive). In [7], the slope was 0.00378 (inactive). In assay [8], the result was inactive.

Consider `O=C(O)c1cnn2c(C(F)(F)F)cc(-c3ccco3)nc12`, for which the cell count in assay [1] is 416. Further, the inhibition in [1] was 1.3% (inactive); in [2], -45.3% (inactive); in assay [4], 9.39% (inactive); in [9] it was 17.4% (inactive). In assay [2], the nuclei count was 96.3%. Besides, the z-score was 1.16 in assay [3] (setting [10]), -0.0109 in assay [3] (setting [11]) and -0.464 in assay [3] (setting [12]). The fluorescence slope in [5] is -0.48 (inactive). The NADPH fluorescence slope in assay [6] was -7.9e-05 (inactive). Also, in [7], the slope was 0.005 (inactive). The molecule was classed as inactive in [8].

With `Cc1ccc(C2/C(=C(\O)c3cnn(-c4ccccc4)c3C)C(=O)C(=O)N2CCN(C)C)o1` (stereo unspecified), the cell count in assay [1] is 488. For the same molecule, the inhibition in assay [1] is 4.7% (inactive); in assay [2], -57.2% (inactive); in [4], 5.26% (inactive); in assay [9], -22.8% (inactive). Besides, the nuclei count in assay [2] worked out at 108%. Further, the results for the z-score in assay [3] (setting [10]), in [3] (setting [11]) and in assay [3] (setting [12]) were -0.998, 2.35 and 1.95, respectively. Besides, in assay [5], the fluorescence slope is -0.583 (inactive). Moreover, the NADPH fluorescence slope in assay [6] is -3.5e-05 (inactive). The slope in assay [7] was 0.00573 (inactive). Moreover, in assay [8], the molecule was called inactive.

Take `Cn1c(OCc2cccnc2)nc2c1c(=O)n(Cc1ccc(Cl)cc1)c(=O)n2C`: the cell count in [1] is 653. Moreover, the inhibition in assay [1] was -7.1% (inactive); in [2], 6.1% (inactive); in assay [4], 2.46% (inactive); in assay [9] it was 66.4% (active). The nuclei count in assay [2] was 156%. For the same molecule, the z-score was -0.404 in assay [3] (setting [10]), 0.0478 in assay [3] (setting [11]) and 1.27 in [3] (setting [12]). Moreover, the fluorescence slope in [5] is -0.505 (inactive). Besides, the NADPH fluorescence slope in assay [6] is -9.6e-05 (inactive). The slope in assay [7] was 0.00416 (inactive). In assay [8], the outcome was inactive.

As to `COc1cccc(C2/C(=C(/O)c3cnn(-c4ccccc4)c3C)C(=O)C(=O)N2CCN(C)C)c1OC` (stereo unspecified), in assay [1], the cell count came out at 502. Further, the inhibition in [1] was 6.3% (inactive); in [2], -119% (inactive); in assay [4] it was -7.01% (inactive); in assay [9], 8.54% (inactive). The molecule also registered a nuclei count in [2] of 152%. Besides, the z-score in assay [3] (setting [10]) is -0.295; in assay [3] (setting [11]), 0.206; in [3] (setting [12]), -1.1. Further, the fluorescence slope in [5] was -0.506 (inactive). Besides, in assay [6], the NADPH fluorescence slope was -2.1e-05 (inactive). For the same molecule, the slope in assay [7] is 0.00541 (inactive). In addition, the molecule was classed as inactive in assay [8].

With `CCOc1cccc(-c2nnc3sc(-c4cc(OC)c(OC)c(OC)c4)nn23)c1`, in assay [1], the cell count amounted to 647. Besides, the inhibition in [1] was -9.1% (inactive); in assay [2], -15.9% (inactive); in assay [4] it was -15% (inactive); in assay [9], 6.41% (inactive). In addition, the nuclei count in assay [2] was found to be 171%. In addition, the z-score in [3] (setting [10]) was 1.15; in [3] (setting [11]) it was 0.91; in [3] (setting [12]), -0.181. Besides, in assay [5], the fluorescence slope was -0.39 (inactive). Further, the NADPH fluorescence slope in [6] was -0.000117 (inactive). In assay [7], the slope is 0.00923 (inactive). In addition, the outcome in [8] was inactive.
